Assay results as given in ChEMBL document CHEMBL2321703, “Identification of novel D-amino acid oxidase inhibitors by in silico screening and their functional characterization in vitro” (J Med Chem, 2013).
Active and inactive are the calls of the source. No cut-off for these calls is given here.

Experiments:
[1] = molecular target: T1, D-amino-acid oxidase (Homo sapiens, UniProt P14920); experiment: Inhibition of human recombinant N-terminal His-tagged DAO expressed in Escherichia coli BL21(DE3) using D-alanine as substrate by colorimetric assay
[2] = molecular target: T2, Serine racemase (Homo sapiens, UniProt Q9GZT4); experiment: (§1) Inhibition of human recombinant N-terminal His-tagged serine racemase expressed in Escherichia coli BL21(DE3) using L-serine as substrate after 10 mins by fluorescence assay
T2 sequence (Q9GZT4 whole entry): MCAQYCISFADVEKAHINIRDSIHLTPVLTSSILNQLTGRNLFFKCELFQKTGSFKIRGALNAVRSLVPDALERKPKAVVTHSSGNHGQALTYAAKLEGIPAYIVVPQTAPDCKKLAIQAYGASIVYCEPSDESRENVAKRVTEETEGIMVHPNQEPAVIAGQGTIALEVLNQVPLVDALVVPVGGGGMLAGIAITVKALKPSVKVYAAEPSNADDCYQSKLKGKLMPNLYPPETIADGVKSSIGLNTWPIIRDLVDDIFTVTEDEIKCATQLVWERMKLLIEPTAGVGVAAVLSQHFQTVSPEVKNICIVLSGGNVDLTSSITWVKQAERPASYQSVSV
Summary of the method: (§2)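 Purified enzyme (30 μg) in 40 mM Tris-HCl pH 8.0, 60 μM pyridoxal phosphate, 1 mM MgCl2, ATP, 1 mM dithiothreitol, 10 mM L-Ser, with compound; 37 °C, 10 min; methanol stop. D-Ser quantified by OPA/Boc-L-cysteine derivatization and reversed-phase HPLC fluorescence (ex 344, em 443 nm).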

[3] = molecular target: T3, Serine racemase (Homo sapiens) (UniProt Q9GZT4); experiment: as §1; summary of the method: as §2
T3 sequence (whole entry): T2 sequence (Q9GZT4 whole entry)

[4] = molecular target: T1, D-amino-acid oxidase; experiment: Inhibition of human recombinant N-terminal His-tagged DAO expressed in Escherichia coli BL21(DE3) using D-alanine as substrate assessed as residual activity at 10000 uM by colorimetric assay relative to control
Summary of the method: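 Purified enzyme (0.23–4.2 μg) in air-saturated 40 mM sodium pyrophosphate pH 8.3, 23 U catalase, 60 μM FAD, 10 mM D-amino acid substrate, with compound; 37 °C, 10 min; stopped with trichloroacetic acid. 2-Oxo acid reacted with 2,4-dinitrophenylhydrazine, A445 read against substrate-free blank.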
Target sequence in this assay (P14920 whole entry, looked up): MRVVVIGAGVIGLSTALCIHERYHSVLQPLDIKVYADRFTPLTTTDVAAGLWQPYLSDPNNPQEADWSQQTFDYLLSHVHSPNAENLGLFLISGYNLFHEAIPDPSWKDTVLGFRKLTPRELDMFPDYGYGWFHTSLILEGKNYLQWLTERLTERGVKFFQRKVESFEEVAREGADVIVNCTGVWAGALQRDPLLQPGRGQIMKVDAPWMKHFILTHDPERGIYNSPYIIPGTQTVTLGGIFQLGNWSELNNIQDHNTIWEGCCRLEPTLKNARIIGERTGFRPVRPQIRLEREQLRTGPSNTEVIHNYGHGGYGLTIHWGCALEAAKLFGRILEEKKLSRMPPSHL

[5] = molecular target: T1, D-amino-acid oxidase; experiment: Inhibition of human recombinant N-terminal His-tagged DAO expressed in Escherichia coli BL21(DE3) using D-serine as substrate by colorimetric assay
[6] = molecular target: T4, D-aspartate oxidase (Homo sapiens) (UniProt Q99489); experiment: (§3) Inhibition of human recombinant N-terminal His-tagged DDO expressed in Escherichia coli BL21(DE3) using D-aspartate as substrate by colorimetric assay
T4 sequence (whole entry): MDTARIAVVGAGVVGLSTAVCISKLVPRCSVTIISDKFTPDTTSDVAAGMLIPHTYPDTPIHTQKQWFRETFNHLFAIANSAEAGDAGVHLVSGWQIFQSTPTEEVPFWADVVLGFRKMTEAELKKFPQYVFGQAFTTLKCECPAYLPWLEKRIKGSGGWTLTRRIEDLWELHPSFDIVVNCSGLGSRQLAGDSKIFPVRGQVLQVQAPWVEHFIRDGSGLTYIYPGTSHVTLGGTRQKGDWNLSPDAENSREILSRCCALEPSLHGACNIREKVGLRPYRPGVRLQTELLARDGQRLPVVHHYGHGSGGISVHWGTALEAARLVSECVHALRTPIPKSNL
Summary of the method: (§4)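 Purified enzyme (0.23–4.2 μg) with 10 mM D-Asp in air-saturated 40 mM sodium pyrophosphate pH 8.3, 23 U catalase, 60 μM FAD; 37 °C, 10 min; trichloroacetic acid stop; 2-oxo acid measured as 2,4-dinitrophenylhydrazone at A445.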

[7] = molecular target: T5, D-aspartate oxidase (Homo sapiens, UniProt Q99489); experiment: as §3; summary of the method: as §4
T5 sequence (Q99489 whole entry): T4 sequence (whole entry)

[8] = molecular target: T1, D-amino-acid oxidase; details: HEK293/NEO, 17 uM
Target sequence in this assay (P14920 whole entry, looked up): as the sequence (P14920 whole entry, looked up) above

[9] = molecular target: T1, D-amino-acid oxidase; experiment: Competitive inhibition of human recombinant N-terminal His-tagged DAO expressed in Escherichia coli BL21(DE3) using D-alanine as substrate by Lineweaver-Burk plot analysis
Summary of the method: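 Purified N-terminal His-tagged human DAO from E. coli BL21(DE3)pLysS. Colorimetric 2-oxo acid assay in air-saturated 40 mM sodium pyrophosphate pH 8.3 with catalase, 60 μM FAD and 0.5–40 mM D-Ala, 37 °C for 10 min. Stopped with TCA, derivatized with 2,4-dinitrophenylhydrazine, read at A445. Lineweaver–Burk plots; Ki confirmed by slope replot against inhibitor concentration. Three independent experiments.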
Target sequence in this assay (P14920 whole entry, looked up): as the sequence (P14920 whole entry, looked up) above

[10] = tested on: D-amino-acid oxidase (Homo sapiens), P14920 [Y224A]; experiment: (§5) Inhibition of human recombinant N-terminal His-tagged DAO Y224A mutant expressed in Escherichia coli BL21(DE3) using D-alanine as substrate after 10 mins by Lineweaver-Burk plot analysis
Chain of D-amino-acid oxidase (Homo sapiens), P14920 [Y224A] (P14920 whole entry Y224A): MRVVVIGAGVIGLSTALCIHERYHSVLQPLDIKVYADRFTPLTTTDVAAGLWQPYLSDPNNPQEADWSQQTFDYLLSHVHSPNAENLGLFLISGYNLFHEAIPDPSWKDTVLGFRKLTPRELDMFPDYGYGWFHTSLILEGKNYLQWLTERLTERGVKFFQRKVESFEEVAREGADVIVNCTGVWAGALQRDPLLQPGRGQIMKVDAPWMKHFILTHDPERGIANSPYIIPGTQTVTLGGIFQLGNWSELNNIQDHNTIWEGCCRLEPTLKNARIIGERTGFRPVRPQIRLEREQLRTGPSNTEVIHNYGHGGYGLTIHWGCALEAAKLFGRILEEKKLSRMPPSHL

[11] = tested on: HEK293/NEO; experiment: Effect on L-alanine level in G418-resistant HEK293/NEO cells at 17 uM by HPLC analysis relative to vehicle-treated control; type: functional, cell-based; details: Homo sapiens
Summary of the method: (§6)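 293/NEO (empty-vector, G418-selected) or 293.HA-hDAO-24 (stable N-terminal HA-tagged human DAO) cells, 1 × 10^6 seeded, maintained in DMEM/10% FBS/800 μg/mL G418; next day fresh medium, compound or vehicle (5% DMSO solution) for 30 min, then 17 mM D-Ala for 24 h. Methanol extraction; D-/L-Ala by OPA/NAC derivatization HPLC with fluorescence; mean ± SD of three assays; Dunnett test vs vehicle.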

[12] = tested on: D-amino-acid oxidase (Homo sapiens), P14920 [Y224F]; experiment: (§7) Inhibition of human recombinant N-terminal His-tagged DAO Y224F mutant expressed in Escherichia coli BL21(DE3) using D-alanine as substrate after 10 mins by Lineweaver-Burk plot analysis
Chain of D-amino-acid oxidase (Homo sapiens), P14920 [Y224F] (P14920 whole entry Y224F): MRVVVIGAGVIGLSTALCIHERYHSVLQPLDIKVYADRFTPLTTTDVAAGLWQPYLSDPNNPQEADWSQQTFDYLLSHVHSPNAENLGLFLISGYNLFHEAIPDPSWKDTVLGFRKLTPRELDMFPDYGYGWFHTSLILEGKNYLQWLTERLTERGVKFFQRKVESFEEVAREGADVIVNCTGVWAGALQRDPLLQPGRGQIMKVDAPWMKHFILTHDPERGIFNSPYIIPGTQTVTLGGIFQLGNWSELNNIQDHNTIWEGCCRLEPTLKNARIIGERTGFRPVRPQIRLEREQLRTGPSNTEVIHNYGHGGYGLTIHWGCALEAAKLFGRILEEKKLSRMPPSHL

[13] = tested on: HEK293; experiment: Effect on L-alanine level in G418-resistant HEK293 cells at 17 uM by HPLC analysis relative to vehicle-treated control; type: functional, cell-based; details: Homo sapiens; summary of the method: as §6
[14] = molecular target: T1, D-amino-acid oxidase
Target sequence in this assay (P14920 whole entry): as the sequence (P14920 whole entry, looked up) above

[15] = molecular target: T1, D-amino-acid oxidase; experiment: Binding affinity to human recombinant N-terminal His-tagged DAO expressed in Escherichia coli BL21(DE3) at 40 uM after 2 to 30 mins by absorption spectra analysis; details: 200 uM, in the assay text read “at 200 uM” for “at 40 uM”
Summary of the method: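 Purified enzyme at 1.7 μg/μL in 10 mM sodium pyrophosphate pH 8.3 with 2 mM EDTA, 5 mM 2-mercaptoethanol, 10% (v/v) glycerol; wavelength scans at 25 °C before and after compound addition (final 40 μM or 200 μM depending on compound), recorded at indicated times; binding inferred from perturbation of the absorption spectrum.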
Target sequence in this assay (P14920 whole entry, looked up): as above

[16] = molecular target: T1, D-amino-acid oxidase; experiment: Inhibition of human recombinant N-terminal His-tagged DAO expressed in Escherichia coli BL21(DE3) using D-alanine as substrate by Lineweaver-Burk plot analysis
Target sequence in this assay (P14920 whole entry): as the sequence (P14920 whole entry, looked up) above

[17] = molecular target: D-amino-acid oxidase (Homo sapiens, UniProt P14920, Y224A); experiment: as §5
Chain of D-amino-acid oxidase (Homo sapiens, UniProt P14920, Y224A) (P14920 whole entry Y224A): as the sequence (P14920 whole entry Y224A) above

[18] = molecular target: D-amino-acid oxidase (Homo sapiens, UniProt P14920, Y224F); experiment: as §7
Chain of D-amino-acid oxidase (Homo sapiens, UniProt P14920, Y224F) (P14920 whole entry Y224F): as the sequence (P14920 whole entry Y224F) above

[19] = tested on: HEK293; experiment: Effect on L-alanine level in G418-resistant HEK293 cells at 83 uM by HPLC analysis relative to vehicle-treated control; type: functional, cell-based; details: Homo sapiens; summary of the method: as §6
[20] = molecular target: T1, D-amino-acid oxidase; experiment: Binding affinity to human recombinant N-terminal His-tagged DAO expressed in Escherichia coli BL21(DE3) at 200 uM after 2 to 30 mins by absorption spectra analysis
Target sequence in this assay (P14920 whole entry, looked up): as the sequence (P14920 whole entry, looked up) above

[21] = molecular target: T1, D-amino-acid oxidase; experiment: Inhibition of human recombinant DAO expressed in G418-resistant HEK293/NEO cells assessed as effect on D-alanine level at 83 uM incubated for 30 mins prior to D-alanine addition measured after 24 hrs by HPLC analysis relative to vehicle-treated control; type: cell-based
Summary of the method: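 HEK293 cells stably carrying HA-tagged human DAO (clone 293.HA-hDAO-24) or empty vector (293/NEO), seeded at 1 × 10^6. Next day, fresh medium and 83 μM compound or vehicle (5% DMSO solution) for 30 min, then 17 mM D-Ala for 24 h. Cells methanol-extracted; D-/L-Ala by OPA/NAC-derivatized HPLC. Three independent assays, Dunnett test vs vehicle.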
Target sequence in this assay (P14920 whole entry, looked up): as above

[22] = molecular target: T1, D-amino-acid oxidase; details: HEK293, 83 uM
[23] = tested on: HEK293/NEO; experiment: Effect on L-alanine level in G418-resistant HEK293/NEO cells at 83 uM by HPLC analysis relative to vehicle-treated control; type: functional, cell-based; details: Homo sapiens; summary of the method: as §6

Structure (SMILES) | IC50 [1] | inhibition [1] | IC50 [2] | inhibition [3] | IC50 [5] | inhibition [5] | inhibition [6] | IC50 [7] | inhibition [9] | inhibition [10] | Activity [11] | inhibition [12] | Activity [13] | Ki [16] | Ki [17] | Ki [18] | Activity [19] | inhibition [21] | Activity [23] | further results
O=C(O)/C=C/c1cccc(O)c1 | > 10000 µM | Dose-dependent effect | 8390 µM | Dose-dependent effect | 6270 µM | Dose-dependent effect | Dose-dependent effect | > 10000 µM |  |  |  |  |  |  |  |  |  |  |  | Activity [4]: 51.5%
O=C(O)c1cc2occc2[nH]1 |  |  | > 100 µM |  |  | Dose-dependent effect |  | > 100 µM | Active | Dose-dependent effect | inactive | Dose-dependent effect | inactive |  |  |  |  |  |  | inhibition [8]: inactive
CCCc1sc(C(=O)O)cc1CC | > 10000 µM | Dose-dependent effect | > 10000 µM | Dose-dependent effect | 7900 µM |  | Dose-dependent effect | > 10000 µM |  |  |  |  |  |  |  |  |  |  |  | Activity [4]: 67.1%
O=C(O)c1ccccc1 [BENZOIC ACID] | 65.7 µM |  | > 10000 µM |  | 46.9 µM | Dose-dependent effect |  | > 10000 µM | Active | Dose-dependent effect |  | Dose-dependent effect |  | 10.9 µM | 37.5 µM | 54 µM |  |  |  | Ki [14]: 7 µM; Activity [15]: Active
O=c1oc2ccccc2cc1O [3-HYDROXYCOUMARIN] | 0.943 µM | Dose-dependent effect | > 10000 µM | Dose-dependent effect | 0.44 µM | Dose-dependent effect | Dose-dependent effect | 7580 µM | Active | Dose-dependent effect | inactive | Dose-dependent effect | inactive | 0.156 µM | 3.69 µM | 0.265 µM | inactive | inactive | inactive | Activity [20]: Active; inhibition [22]: Active
O=C(O)c1cc2c(s1)CCC2 | 59.8 µM | Dose-dependent effect | 5280 µM | Dose-dependent effect | 28.5 µM | Dose-dependent effect | Dose-dependent effect | > 10000 µM | Active | Dose-dependent effect |  | Dose-dependent effect | inactive | 9.92 µM | 4.59 µM | 14.4 µM | inactive | inactive | inactive | Activity [15]: Active
O=C(O)c1ccsc1 |  | Dose-dependent effect | 8210 µM | Dose-dependent effect |  | Dose-dependent effect | Dose-dependent effect | > 10000 µM | Active | Dose-dependent effect | inactive | Dose-dependent effect | inactive |  |  |  | inactive | inactive | inactive | Activity [20]: Active; inhibition [22]: Active
